In ChEMBL document CHEMBL3392964, “Design, synthesis, and evaluation of novel imidazo[1,2-a][1,3,5]triazines and their derivatives as focal adhesion kinase inhibitors with antitumor activity” (J Med Chem, 2015):
Calls of active or inactive are those of the source. The rule behind the calls is not given here.

What was measured:
Focal adhesion kinase 1 [1] = molecular target: T1, Focal adhesion kinase 1 (Homo sapiens, UniProt Q05397); test: Inhibition of FAK phosphorylation at tyrosine 397 in human U87MG cells at 0.1 to 10 uM after 48 hrs by FACEFAK ELISA; assay type: cell-based; conditions: U-87MG ATCC
In short: (§1)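 Cells were grown in DMEM with 10% FBS, seeded at 3 × 10^3 per well and treated for 48 h at 0.1, 1 and 10 μM. They were then fixed in 4% formaldehyde and probed with anti-phospho-Tyr397 FAK or total-FAK antibody plus an HRP secondary, read at 450 nm. Signal was normalised to total FAK and to crystal-violet cell number (595 nm). Values are fold decrease versus control, mean of triplicate readings from three independent experiments.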

Focal adhesion kinase 1 [2] = molecular target: T1, Focal adhesion kinase 1; test: Inhibition of FAK phosphorylation at tyrosine 397 in human HCT116 cells at 0.1 to 10 uM after 48 hrs by FACEFAK ELISA; assay type: cell-based; conditions: HCT-116; in short: as §1
Focal adhesion kinase 1 [3] = molecular target: T1, Focal adhesion kinase 1; test: Inhibition of FAK phosphorylation at tyrosine 397 in human MDA-MB-231 cells at 0.1 to 10 uM after 48 hrs by FACEFAK ELISA; assay type: cell-based; in short: as §1
Focal adhesion kinase 1 [4] = molecular target: T1, Focal adhesion kinase 1; test: Inhibition of FAK phosphorylation at tyrosine 397 in human PC3 cells at 0.1 to 10 uM after 48 hrs by FACEFAK ELISA; assay type: cell-based; conditions: PC-3; in short: as §1
[5] = Antiproliferative activity against human U87MG cells after 48 hrs by WST-1 assay; assay type: functional, cell-based, U-87MG ATCC; conditions: U-87 MG
In short: (§2)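 Exponentially growing cells in DMEM/10% FBS seeded at 5 × 10^3 per well, left overnight, then exposed 48 h to compounds diluted from DMSO; WST-1 added for 2 h, absorbance at 450 nm (reference 620 nm); viability as ratio to DMSO controls; three independent experiments, triplicate points; IC50 by nonlinear regression (log inhibitor vs normalized response, variable slope).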

[6] = Antiproliferative activity against human HCT116 cells after 48 hrs by WST-1 assay; assay type: functional, cell-based; conditions: HCT-116, 48 h; in short: as §2
MDA-MB-231 [7] = test: Antiproliferative activity against human MDA-MB-231 cells after 48 hrs by WST-1 assay; assay type: functional, cell-based; conditions: MDA-MB-231, 48 h; in short: as §2
[8] = Antiproliferative activity against human PC3 cells after 48 hrs by WST-1 assay; assay type: functional, cell-based; conditions: PC-3, 48 h; in short: as §2
[9] = (§3) Inhibition of colony formation in human U87MG cells after 2 weeks by crystal violet staining-based assay; assay type: functional, cell-based, U-87MG ATCC; conditions: U-87 MG, 336 h
In short: (§4)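 Seeding: 250 cells per well for HCT-116, 300 for U87MG, MDA-MB-231 and PC-3; incubated overnight, then exposed to a range of concentrations for 2 weeks. Fixed in 4% paraformaldehyde 30 min at room temperature, stained with 0.1% crystal violet. Colonies over 50 cells counted; colony formation rate calculated; IC50 by nonlinear regression.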

U-87MG ATCC [10] = test: as §3; assay type: functional, cell-based; in short: as §4
[11] = (§5) Inhibition of colony formation in human HCT116 cells after 2 weeks by crystal violet staining-based assay; assay type: functional, cell-based; conditions: HCT-116, 336 h; in short: as §4
HCT-116 [12] = test: as §5; assay type: functional, cell-based; in short: as §4
MDA-MB-231 [13] = test: Inhibition of colony formation in human MDA-MB-231 cells after 2 weeks by crystal violet staining-based assay; assay type: functional, cell-based; in short: as §4
[14] = (§6) Inhibition of colony formation in human PC3 cells after 2 weeks by crystal violet staining-based assay; assay type: functional, cell-based; conditions: PC-3, 336 h; in short: as §4
PC-3 = test: as §6; assay type: functional, cell-based; in short: as §4
U-87 MG [15] = test: Induction of apoptosis in human U87MG cells assessed as early apoptotic cells at 1 uM after 24 hrs by Annexin V-PE/7-AAD staining-based FACS analysis (reference value: 0.691%); assay type: functional, U-87MG ATCC
U-87 MG [16] = test: Induction of apoptosis in human U87MG cells assessed as late apoptotic cells at 1 uM after 24 hrs by Annexin V-PE/7-AAD staining-based FACS analysis (reference value: 1.59%); assay type: functional, U-87MG ATCC
U-87 MG [17] = test: Induction of apoptosis in human U87MG cells assessed as necrotic cells at 1 uM after 24 hrs by Annexin V-PE/7-AAD staining-based FACS analysis (reference value: 1.06%); assay type: functional, U-87MG ATCC
U-87 MG [18] = test: Induction of apoptosis in human U87MG cells assessed as viable cells at 1 uM after 24 hrs by Annexin V-PE/7-AAD staining-based FACS analysis (reference value: 96.7%); assay type: functional, U-87MG ATCC; conditions: read-out: Activity
HCT-116 [19] = test: Induction of apoptosis in human HCT116 cells assessed as early apoptotic cells at 0.3 uM after 24 hrs by Annexin V-PE/7-AAD staining-based FACS analysis (reference value: 4.68%); assay type: functional
HCT-116 [20] = test: Induction of apoptosis in human HCT116 cells assessed as late apoptotic cells at 0.3 uM after 24 hrs by Annexin V-PE/7-AAD staining-based FACS analysis (reference value: 1.22%); assay type: functional
HCT-116 [21] = test: Induction of apoptosis in human HCT116 cells assessed as necrotic cells at 0.3 uM after 24 hrs by Annexin V-PE/7-AAD staining-based FACS analysis (reference value: 0.885%); assay type: functional
HCT-116 [22] = test: Induction of apoptosis in human HCT116 cells assessed as viable cells at 0.3 uM after 24 hrs by Annexin V-PE/7-AAD staining-based FACS analysis (reference value: 93.2%); assay type: functional; conditions: HCT-116, 24 h, read-out: Activity
HCT-116 [23] = test: Induction of apoptosis in human HCT116 cells assessed as apoptotic cells at 0.3 uM after 24 hrs by Annexin V-PE/7-AAD staining-based FACS analysis relative to control; assay type: functional
HCT-116 [24] = test: Induction of apoptosis in human HCT116 cells at < 0.3 uM after 24 hrs by Annexin V-PE/7-AAD staining-based FACS analysis; assay type: functional, cell-based
[25] = Cell cycle arrest in human U87MG cells assessed as accumulation at G0/G1 phase at 1 uM after 24 hrs by propidium iodide staining-based flow cytometry (reference value: 61.7%); assay type: functional; conditions: U-87MG ATCC
In short: (§7)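 Cells plated at 10^5 per well, left overnight, then exposed 24 h to compound or vehicle; stained 15 min at 37 °C with propidium iodide/Triton buffer; DNA content by flow cytometry, phase distribution fitted by Dean–Jett–Fox; HCT-116 at 0.3–0.5 μM, U87-MG at 0.3–3 μM; significance by unpaired Student's t test; one representative experiment.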

[26] = Cell cycle arrest in human U87MG cells assessed as accumulation at S phase at 1 uM after 24 hrs by propidium iodide staining-based flow cytometry (reference value: 16%); assay type: functional; conditions: U-87MG ATCC; in short: as §7
[27] = Cell cycle arrest in human U87MG cells assessed as accumulation at G2/M phase at 1 uM after 24 hrs by propidium iodide staining-based flow cytometry (reference value: 20%); assay type: functional; conditions: U-87MG ATCC; in short: as §7
[28] = Cell cycle arrest in human HCT116 cells assessed as accumulation at G0/G1 phase at 0.3 uM after 24 hrs by propidium iodide staining-based flow cytometry (reference value: 63.8%); assay type: functional; conditions: HCT-116; in short: as §7
[29] = Cell cycle arrest in human HCT116 cells assessed as accumulation at S phase at 0.3 uM after 24 hrs by propidium iodide staining-based flow cytometry (reference value: 17.7%); assay type: functional; conditions: HCT-116; in short: as §7
[30] = Cell cycle arrest in human HCT116 cells assessed as accumulation at G2/M phase at 0.3 uM after 24 hrs by propidium iodide staining-based flow cytometry (reference value: 14.6%); assay type: functional; conditions: HCT-116; in short: as §7
[31] = Cell cycle arrest in human U87MG cells at < 1 uM after 24 hrs by propidium iodide staining-based flow cytometry; assay type: functional; conditions: U-87MG ATCC; in short: as §7
[32] = Cell cycle arrest in human HCT116 cells at < 0.3 uM after 24 hrs by propidium iodide staining-based flow cytometry; assay type: functional; conditions: HCT-116; in short: as §7
U-87 MG [33] = test: Reduction of cell adherence in human U87MG cells at 1 uM after 30 mins by toluidine blue staining-based […]; assay type: functional, U-87MG ATCC; design: scale not given: the % may be the effect or the level left
In short: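 U87-MG cells grown in 10% serum, trypsinised, diluted to 100 000 cells/mL in 10% serum medium, then treated 30 min with compound or DMSO. 20 000 cells per well allowed to attach 1 h. Fixed in 4% paraformaldehyde 30 min, stained with 0.1% toluidine blue in 4% PFA 30 min, washed, OD read at 620 nm for attached cells.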

[34] = Antimigratory activity in human U87MG cells at 1 uM […] by transwell membrane assay; assay type: functional, U-87MG ATCC
U-87MG ATCC [35] = test: Antimigratory activity in human U87MG cells after 30 mins by boyden chamber assay; assay type: functional, cell-based

T1 sequence (Q05397 2-1052 limits assumed): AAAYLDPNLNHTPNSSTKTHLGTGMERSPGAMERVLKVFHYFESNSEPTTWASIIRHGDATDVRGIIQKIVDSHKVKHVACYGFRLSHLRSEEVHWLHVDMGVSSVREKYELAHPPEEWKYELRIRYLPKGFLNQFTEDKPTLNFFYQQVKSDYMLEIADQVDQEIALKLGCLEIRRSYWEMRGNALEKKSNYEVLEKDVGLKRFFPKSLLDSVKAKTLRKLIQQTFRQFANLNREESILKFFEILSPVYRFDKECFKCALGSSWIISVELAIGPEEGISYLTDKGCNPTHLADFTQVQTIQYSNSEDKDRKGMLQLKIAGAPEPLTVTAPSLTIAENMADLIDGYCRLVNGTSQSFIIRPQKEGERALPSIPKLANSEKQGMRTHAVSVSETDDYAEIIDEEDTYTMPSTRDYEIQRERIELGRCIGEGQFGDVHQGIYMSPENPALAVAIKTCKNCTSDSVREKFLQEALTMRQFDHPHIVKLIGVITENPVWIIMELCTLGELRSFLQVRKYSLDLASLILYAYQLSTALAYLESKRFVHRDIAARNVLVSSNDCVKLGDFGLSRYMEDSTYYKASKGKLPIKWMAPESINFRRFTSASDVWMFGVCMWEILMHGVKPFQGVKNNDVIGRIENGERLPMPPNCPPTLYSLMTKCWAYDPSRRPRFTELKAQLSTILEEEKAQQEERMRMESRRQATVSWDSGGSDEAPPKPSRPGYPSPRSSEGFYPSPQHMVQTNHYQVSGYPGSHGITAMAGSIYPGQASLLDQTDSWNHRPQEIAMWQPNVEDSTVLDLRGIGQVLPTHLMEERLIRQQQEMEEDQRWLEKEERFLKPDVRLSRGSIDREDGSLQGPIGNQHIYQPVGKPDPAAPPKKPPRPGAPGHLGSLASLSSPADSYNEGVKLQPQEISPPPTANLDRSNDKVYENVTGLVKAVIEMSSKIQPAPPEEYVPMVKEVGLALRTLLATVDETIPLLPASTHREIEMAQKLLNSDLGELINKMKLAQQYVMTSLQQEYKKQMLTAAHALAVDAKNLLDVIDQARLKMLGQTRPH

Structure (SMILES): CNC(=O)c1ccccc1Nc1nc(Nc2ccc(N3CCOCC3)cc2OC)ncc1Cl
- inhibition (Focal adhesion kinase 1 [1]): Active
- inhibition (Focal adhesion kinase 1 [2]): Active
- inhibition (Focal adhesion kinase 1 [3]): Active
- inhibition (Focal adhesion kinase 1 [4]): Active
- IC50 [5]: 1200 nM
- IC50 [6]: 400 nM
- IC50 (MDA-MB-231 [7]): 2800 nM
- IC50 [8]: 1600 nM
- IC50 [9]: 190 nM
- inhibition (U-87MG ATCC [10]): Dose-dependent effect
- IC50 [11]: 230 nM
- inhibition (HCT-116 [12]): Dose-dependent effect
- inhibition (MDA-MB-231 [13]): Dose-dependent effect
- IC50 (MDA-MB-231 [13]; MDA-MB-231, 336 h): 1900 nM
- IC50 [14]: 260 nM
- inhibition (PC-3): Dose-dependent effect
- Activity (U-87 MG [15]): 3.12%
- Activity (U-87 MG [16]): 0.596%
- Activity (U-87 MG [17]): 0.9%
- viability at 1 µM (U-87 MG [18]): 95.4%
- Activity (HCT-116 [19]): 12.3%
- Activity (HCT-116 [20]): 32%
- Activity (HCT-116 [21]): 13.1%
- viability at 0.3 µM (HCT-116 [22]): 42.7%
- Activity (HCT-116 [23]): 41.8%
- Activity (HCT-116 [24]): Active
- Activity [25]: 49.9%
- Activity [26]: 7.11%
- Activity [27]: 40.8%
- Activity [28]: 31.3%
- Activity [29]: 10.4%
- Activity [30]: 54.4%
- Activity [31]: Active
- Activity [32]: Active
- Activity (U-87 MG [33]): 36%
- Activity [34]: 25.5%
- Activity (U-87MG ATCC [35]): Dose-dependent effect
